Source: PubChem BioAssay (several laboratories)
The list is not random: actives were taken first. Their share in the collection is about 7.2%.
PostGolgi ctrl: growth of the yeast control strain, post-Golgi counter-screen; inhibition, % at 10 µM; efflux-deficient yeast background strain, growth absorbance A615, 16 h; 98,000 tested, 5% active
Ecoli WT expand: growth inhibitors of E. coli BW25113 wild type; OD600 absorbance; growth inhibition, % at 100 µM; 98,000 tested, 0.15% active; AID 710;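 active means growth inhibition above about 50% at one test dose, limit read from the data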;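 further: growth measured after 20 h incubation at 37 °C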
PostGolgi yeast: growth inhibition of a yeast mutant, post-Golgi transport screen; post-Golgi transport phenotypic cell assay; inhibition, % at 10 µM; 98,000 tested, 0.9% active;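 further: yeast cells grown in 1536-well plates; yeast grown about 18 h at 30C before absorbance read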
PLAP act: activates human placental alkaline phosphatase | 96,000 tested, 1.2% active | P05187 | purified PLAP enzyme, luminescent substrate read-out; stronger effect = higher value | activation fold at 20 µM; in the data active means activation fold above about 2
Target sequence (P05187 whole entry, looked up): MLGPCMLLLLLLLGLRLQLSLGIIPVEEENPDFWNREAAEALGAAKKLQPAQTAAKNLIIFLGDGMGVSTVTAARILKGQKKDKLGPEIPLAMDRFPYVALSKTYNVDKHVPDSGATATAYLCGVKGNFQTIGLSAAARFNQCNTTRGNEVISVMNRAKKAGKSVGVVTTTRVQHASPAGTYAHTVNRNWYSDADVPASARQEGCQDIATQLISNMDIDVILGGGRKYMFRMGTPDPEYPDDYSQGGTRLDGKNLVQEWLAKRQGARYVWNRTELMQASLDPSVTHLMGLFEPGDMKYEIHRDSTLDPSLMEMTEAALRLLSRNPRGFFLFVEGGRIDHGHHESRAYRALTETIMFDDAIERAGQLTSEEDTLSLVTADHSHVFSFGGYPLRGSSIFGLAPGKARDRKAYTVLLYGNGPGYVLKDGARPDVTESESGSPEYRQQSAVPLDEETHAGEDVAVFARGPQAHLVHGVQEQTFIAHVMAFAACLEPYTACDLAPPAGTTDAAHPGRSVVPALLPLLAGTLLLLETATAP
tolC growth inh: growth inhibitors of E. coli BW25113 tolC mutant; OD615; growth inhibition, % at 10 µM (by protocol); 65,000 tested, 2.2% active; AID 573;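 active means growth inhibition at or above a cutoff equal to the mean over every tested compound plus 3 SD, cut at about 60% in these data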;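 further: growth measured after 20 h incubation at 37 °C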
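Test system – E. coli BW25113 ΔtolC::kan, tolC deletion mutant strain · Detection – OD at 615 nm · Buffer or medium – LB with kanamycin 50 µg/mL · Times – 20 h compound exposure of bacteria at 37 °C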
The depositor's hits bear a star; · = no result given; ! = a repeat was not active. Unless noted, no stated cut-off is given here; in the data, active means inhibition above about 30%; inactive means the rest.

SMILES	PostGolgi ctrl	Ecoli WT expand	PostGolgi yeast	PLAP act	tolC growth inh
Cc1ccc(C(=O)CCNc2ccc(Cl)cc2)o1	19	6	-4	0.9	·
Cc1ccc(C)c(C(=O)NCc2ccncc2)c1	-3	17	35*	1.1	1
COc1ccc(-c2nnn(CC(=O)N(C3CCCCC3)C(C)C(=O)NC3CCCC3)n2)cc1OC (stereo not drawn)	7	4	-12	2*	-12
CC(C)(C)c1cc(C(=O)NCc2ccccc2)ccn1	1	1	-8	·	·
O/N=C/c1ccccc1OCc1ccccc1Cl	15	2	-2	1	·
Cc1nn(C(C)(C)C)c(OC(=O)c2ccc(Br)o2)c1Sc1ccccc1	14	-13	-4	1.4	·
COC(=O)CC/C(O)=C1\C(=O)CC(C)(C)CC1=Nc1ccccc1OC	2	-13	8	1.1	·
COCCN(CCOC)S(=O)(=O)c1ccc(C(=O)Nc2nnc(C)o2)cc1	5	-6	0	1.1	-17
c1ccc(N2CCN(c3ccccc3)C2c2ccncc2)cc1	31*	-2	7	1.1	·
Nc1nc(SCC(=O)C23CC4CC(CC(C4)C2)C3)n[nH]1	12	-1	1	2.1*	2
CN1CCN(c2ncnc3c2sc2nc(N4CCCC4)c4c(c23)CC(C)(C)OC4)CC1	·	·	·	·	-11
COc1ccc(CNS(=O)(=O)c2cccc(S(=O)(=O)N3CCOCC3)c2)cc1	4	-1	15	1.1	·
CCCCCn1c(CN2CCN(c3cccc(Cl)c3)CC2)nc2c1c(=O)[nH]c(=O)n2C	45*	1	2	1.9	14
CCOc1ccc(NC2=NC(C(=O)NCc3ccccc3)CC(=O)N2)cc1 (stereo not drawn)	0	-2	1	1	-9
O=C(CSc1nc(-c2cccs2)cc(C(F)(F)F)n1)NCc1ccccc1	30*	-4	-3	0.8	·
O=C(COc1ccc(Cl)cc1Cl)NCCC1=CCCCC1	48*	10	-18	0.9	·
Cc1ccc(-c2nc3cc(NC(=O)C(C)C)ccc3o2)cc1	5	0	-2	2.5*	14
Cc1cc(C)cc(OCC(=O)Nc2nonc2NC(=O)COc2cc(C)cc(C)c2)c1	13	-1	-13	2.3*	16
CC(=O)Nc1ccc(NC(=O)CN(C)CCC#N)cc1	6	10	3	0.9	-19
Cc1ccccc1-c1nc(CN2CCC(C(=O)NCCCN3CC(C)CC(C)C3)CC2)c(C)o1 (stereo not drawn)	-1	6	-3	2*	-3
CCCS(=O)(=O)N1CCCC(C(=O)NCCN(CC)CC)C1 (stereo not drawn)	33*	-1	5	1.1	-32
Cc1cc(Cl)ccc1Oc1nccc(N(C)C)c1C#N	11	-2	-7	1.1	·
CCc1c(C)nc2cc(-c3ccc(OC)c(OC)c3)nn2c1N1CCCC1	32*	-12	-4	1.2	10
O=C(COC(=O)C1COc2ccccc2O1)Nc1ccc2c(c1)CCC2 (stereo not drawn)	10	-1	13	0.9	4
C/C(NCc1cccnc1)=C(\C#N)C(=O)NCc1ccccc1	21	-2	0	1	-12
SMILES	PostGolgi ctrl	Ecoli WT expand	PostGolgi yeast	PLAP act	tolC growth inh
Cc1ccc(-c2noc(CN3C(C)CCCC3C)n2)cc1 (stereo not drawn)	2	1	-3	1.6	10
C=CCSc1nnc(-c2ccccc2N=Cc2c(C)[nH]n(-c3ccccc3)c2=O)c(=O)[nH]1	0	-9	-12	2.2*	·
COc1cc(C(c2c(C)[nH][nH]c2=O)c2c(C)[nH][nH]c2=O)ccc1OCc1ccc([N+](=O)[O-])cc1	-4	6	10	2.6*	·
Cc1ccc(Nc2cc(C)nn2-c2nc(C)cc(=O)[nH]2)cc1	100*	77*	94*	1.4	100*
CCCCCCN1C2=NCCN2c2ccccc21	5	17	32*	0.9	·
Cc1[nH]nc2c1C(c1cn[nH]c1-c1ccc(F)cc1)C(C#N)=C(N)O2 (stereo not drawn)	-2	1	14	1.5	28
O=C(O)CCSc1ccc2ccccc2n1	44*!	-4	1	1	2
CCC(Sc1ccccn1)C(=O)Nc1nnc(C)s1 (stereo not drawn)	-13	5	8	1.1	13
O=C1OCCC1Sc1ncnc2sc3c(c12)CCC3 (stereo not drawn)	2	2	-8	·	1
COc1ccc(-c2c(-c3ccc(O)cc3O)n[nH]c2C)cc1OC	3	3	8	·	·
COc1cc(OC)nc(Oc2ccccc2C(=O)Oc2cccc(C)c2)n1	18	-1	-8	1	·
Cc1ccc(N2C(=O)CSC2c2cccnc2)cc1F (stereo not drawn)	-2	7	-9	1.1	-10
CC1CCN(c2nc(-c3ccccc3O)nc3ccccc23)CC1	6	-12	0	1	·
COc1cc(OC)cc(-c2cc3nc4c(c(N5CCN(c6ncccn6)CC5)n3n2)CCCC4)c1	69*	-7	1	1.6	-2
CCc1ccc(NC(=O)CCNS(=O)(=O)c2cccc3nonc23)cc1	1	-2	-1	1.1	32
Cc1ccc(-c2nnn(CC(=O)N(Cc3ccco3)C(C(=O)NC(C)(C)C)c3cccs3)n2)o1 (stereo not drawn)	11	-5	0	·	74*
O=C(c1ccc(Br)s1)N1CCN(Cc2ccc3c(c2)OCO3)CC1	13	9	-19	1.1	32
O=C(CSc1nnc(Cc2cccs2)n1Cc1ccco1)Nc1ccc(Br)cc1	15	-9	2	0.8	100*
CCOC(=O)CSc1nc(N2CCOCC2)c2c(c1C#N)CC(C)(C)N(C)C2	1	-5	-2	1.2	-15
O=C(O)c1ccc(COc2c(F)c(F)c(F)c(F)c2F)o1	9	1	2	·	4
Fc1ccccc1-c1nc(NCCCN2CCOCC2)c2ccccc2n1	·	·	·	·	5
Cc1ccc(OCC(=O)NNC(=O)C2CCN(c3ncccn3)CC2)cc1	26	6	6	2*	·
CCOC(=O)c1c(CN2CCN(c3ccccc3)CC2)oc2ccc(O)cc12	32*	-3	-2	1.3	36
CCOC(=O)c1ccc(CNC(=O)Cn2nnc(-c3ccc(C)cc3)n2)o1	12	-1	-4	1	-15
CCOC(=O)N1CCC(Nc2c(NCCCOC)c(=O)c2=O)CC1	47*	5	9	1	-12
SMILES	PostGolgi ctrl	Ecoli WT expand	PostGolgi yeast	PLAP act	tolC growth inh
CCOc1ccc(NC(=O)CCN2CCN(c3ccccc3)CC2)cc1	1	1	7	1.4	-6
COC(=O)c1ccccc1NC(=O)NCc1ccc2c(c1)OCO2	-5	-3	5	0.8	5
CCSc1nnc(-c2cnn(-c3ccccc3)c2-n2cccc2)n1C	6	2	2	1.3	·
CCCCOC(=O)Nc1cc(OC)c(Cl)cc1OC	7	-5	5	1.2	23
CCn1cc(C(=O)NCc2ccco2)c(=O)c2cc(S(=O)(=O)N3CCC(C)CC3)ccc21	7	-6	0	1.4	45
Cc1cccc(Cn2c(=O)n(Cc3ccco3)c(=O)c3ccccc32)c1	20	-17	-3	0.9	91*
